Measured values published in ChEMBL document CHEMBL3399929 (Bioorg Med Chem, 2015).
Converted amounts (≈) assume the structure as drawn. The source made the active and inactive calls. No cut-off for these calls is given here.

Legend:
[1] = Inhibition of Mycobacterium smegmatis TMC 607 ATP synthase incubated for 10 mins prior to NADH addition measured after 1 hr by luminescence assay; parameters: species or system Mycolicibacterium smegmatis
[2] = molecular target: ATP synthase (Mycobacterium tuberculosis) (UniProt P9WPU9+P9WPU5+P9WPU7+P9WPV5+P9WPS1+P9WPV1+P9WPV7+P9WPV3); test: Inhibition of Mycobacterium tuberculosis H37Rv ATP synthase assessed as reduction in total ATP content at 100 uM after 18 hrs by bead-vortexing settling method; type: protein-complex assay
Summary of the method: (§1)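 H37Rv was declumped by bead-vortexing and settling, adjusted to McFarland 1, then diluted 100-fold. Portions of 1 mL in tubes with 0.5 mm glass beads were exposed to compound for 18 h at 37 °C. Samples were heated 8–10 min, chilled on ice, and bead-beater lysed. Cleared lysate ATP was measured by luciferase assay.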

[3] = test system: Mycolicibacterium smegmatis; test: Inhibition of Mycobacterium smegmatis TMC 607 ATP synthase at 100 uM incubated for 10 mins prior to NADH addition measured after 1 hr by luminescence assay
Summary of the method: (§2)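 Inverted membrane vesicles from M. smegmatis were diluted to 100 µg protein/mL in 50 mM MOPS pH 7.5 with 10 mM MgCl2. Vesicles were preincubated with compound for 10 min at room temperature with stirring, then given 2.5 mM NADH for 1 min. The reaction was started with 1 mM ADP plus 10 mM potassium phosphate and run for 1 h. It was quenched with EDTA/TCA, and ATP was read by luciferase luminescence.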

Mus musculus = species on record: Mus musculus; test: Inhibition of Swiss mouse liver ATP synthase at 100 uM after 1 hr
Summary of the method: (§3)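 Liver mitochondria came from an overnight-fasted adult Swiss mouse, isolated by differential centrifugation in sucrose/Tris-MOPS/EGTA buffer pH 7.4 and assayed the same day. Mitochondria (100 µg) were stirred at room temperature with 100 µM compound in Tris/HCl, sucrose, 5 mM MgCl2 and 100 µM diadenosine pentaphosphate, pH 7.4. The reaction was started with 1 mM ADP, 20 mM Pi and 50 mM succinate, stopped after 1 h with EDTA-TCA, and ATP was read by luciferase.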

[4] = test system: Mycobacterium tuberculosis; test: Bactericidal activity against non-replicating Mycobacterium tuberculosis H37Rv Wayne model under hypoxic/oxygen depleted conditions assessed as log reduction at 100 ug/ml after 4 days by serial dilution assay; type: functional
Summary of the method: (§4)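 Wayne hypoxia model. A mid-log 7H9 culture was diluted to about 10^5 cfu/mL, and 10 mL was sealed in 20 mL headspace vials. Vials were stirred slowly at 37 °C for 20–22 days, until methylene blue indicator (1.5 µg/mL) decolorized. Drug was then injected through the septum, and vials were incubated 4 more days at 37 °C. Tests were run in duplicate, with CFU counted on 7H10 agar plates.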

[5] = test system: Mycobacterium tuberculosis; test: Bactericidal activity against non-replicating Mycobacterium tuberculosis H37Rv Wayne model under hypoxic/oxygen depleted conditions assessed as log reduction after 4 days by serial dilution assay; type: functional; summary of the method: as §4
[6] = test system: Mycobacterium tuberculosis; test: Antimycobacterial activity against Mycobacterium tuberculosis H37Rv after 4 weeks by agar dilution assay; type: functional; conditions: for MIC: Mycobacterium tuberculosis, H37Rv, 672 h, read-out: MIC100
Summary of the method: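 Agar dilution method. DMSO stocks (5 mg/mL) were serially diluted in DMSO, and 0.1 mL of each was mixed into 1.9 mL Middlebrook 7H10 agar with OADC and set as slants. Each tube received about 10^5 bacilli from a 3-week Lowenstein–Jensen culture suspended in saline with 0.05% Tween-80. Tubes were incubated at 37 °C for 4 weeks. MIC was the lowest concentration with no visible growth.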

[7] = test system: Mycobacterium tuberculosis; test: Antimycobacterial activity against Mycobacterium tuberculosis H37Rv infected in mouse chronic TB model assessed as survival rate at 490 umol/kg administered via esophageal cannula 6 times a week for 4 weeks relative to untreated control; type: functional; conditions: 672 h
Summary of the method: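 Male Balb/C mice (8–10 weeks, 18–20 g), ten per group, were infected intravenously with 5 × 10^6 CFU H37Rv in 0.2 mL. Dosing by gavage began on day 1, six times weekly for 4 weeks, with the last dose on day 28. Survival was followed to day 30. Survivors were sacrificed on day 30, and lung and spleen homogenates were plated on 7H10/OADC at 37 °C for 4–6 weeks. Results were compared with an untreated infected group.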

[8] = Cytotoxicity against mouse bone marrow macrophages […]; type: cell-based; conditions: macrophage
Staphylococcus aureus = test: Antibacterial activity against Staphylococcus aureus ATCC 25923 at 50 ug/ml; type: functional, organism-based
Cryptococcus neoformans = test: Antifungal activity against Cryptococcus neoformans at 50 ug/ml; type: functional, organism-based
Klebsiella pneumoniae = test: Antibacterial activity against Klebsiella pneumoniae ATCC 27736 at 50 ug/ml; type: functional, organism-based
[9] = Selectivity ratio of IC50 for Mycobacterium smegmatis TMC 607 ATP synthase to IC50 for Swiss mouse liver ATP synthase
[10] = test system: Mycobacterium tuberculosis; test: Bactericidal activity against non-replicating Mycobacterium tuberculosis H37Rv Wayne model under hypoxic/oxygen depleted conditions assessed as log reduction at 10 ug/ml after 4 days by serial dilution assay; type: functional; summary of the method: as §4
[11] = Inhibition of Swiss mouse liver ATP synthase after 1 hr; summary of the method: as §3
[12] = test system: Trichophyton mentagrophytes; test: Antifungal activity against Trichophyton mentagrophytes at 50 ug/ml; type: functional, organism-based
Candida albicans = test: Antifungal activity against Candida albicans at 50 ug/ml; type: functional, organism-based
Sporothrix schenckii = test: Antifungal activity against Sporothrix schenckii at 50 ug/ml; type: functional, organism-based
Pseudomonas aeruginosa = test: Antibacterial activity against Pseudomonas aeruginosa ATCC BAA-427 at 50 ug/ml; type: functional, organism-based
[13] = test system: Mycobacterium tuberculosis H37Rv; test: Inhibition of Mycobacterium tuberculosis H37Rv ATP synthase assessed as reduction in total ATP content at 50 ug/ml after 18 hrs by bead-vortexing settling method; summary of the method: as §1
Escherichia coli = test: Antibacterial activity against Escherichia coli ATCC 9637 at 50 ug/ml; type: functional, organism-based
Aspergillus fumigatus = test: Antifungal activity against Aspergillus fumigatus at 50 ug/ml; type: functional, organism-based
[14] = Cytotoxicity against African green monkey Vero cells after 72 hrs yb resazurin assay; type: cell-based; conditions: chlorocebus sabaeus
Summary of the method: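 Vero cells were seeded overnight in RPMI with 10% heat-inactivated FBS at 37 °C, 5% CO2. Cells were exposed in triplicate to concentrations from 100 to 1.56 µg/mL for 72 h. Resazurin (0.1%) was then added for 4–5 h, and fluorescence was read at ex 530/em 590 nm. CC50 was derived from the fluorescence plot.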

[15] = Selectivity index, ratio of CC50 for African green monkey Vero cells to MIC100 for Mycobacterium tuberculosis H37Rv; type: toxicity, cell-based; conditions: read-out: Selectivity Index
Summary of the method: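 Selectivity index is CC50 from the Vero resazurin assay divided by the agar-dilution MIC against H37Rv.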

Candida parapsilosis = test: Antifungal activity against Candida parapsilosis ATCC 22019 at 50 ug/ml; type: functional, organism-based
[16] = test system: Mycobacterium tuberculosis H37Rv; test: Inhibition of Mycobacterium tuberculosis H37Rv ATP synthase assessed as reduction in total ATP content at 12.5 ug/ml after 18 hrs by bead-vortexing settling method; summary of the method: as §1
[17] = test system: Mycobacterium tuberculosis; test: Bactericidal activity against non-replicating Mycobacterium tuberculosis H37Rv Wayne model under hypoxic/oxygen depleted conditions assessed as log reduction at 50 ug/ml after 4 days by serial dilution assay; type: functional; summary of the method: as §4
[18] = test system: Mycobacterium tuberculosis; test: Bactericidal activity against non-replicating Mycobacterium tuberculosis H37Rv Wayne model under hypoxic/oxygen depleted conditions assessed as log reduction at 5 ug/ml after 4 days by serial dilution assay; type: functional; summary of the method: as §4
[19] = test system: Mycobacterium tuberculosis H37Rv; test: Inhibition of Mycobacterium tuberculosis H37Rv ATP synthase assessed as reduction in total ATP content at 0.5 ug/ml after 18 hrs by bead-vortexing settling method; summary of the method: as §1
[20] = test system: Mycolicibacterium smegmatis; test: Inhibition of Mycobacterium smegmatis TMC 607 ATP synthase at 0.3 uM incubated for 10 mins prior to NADH addition measured after 1 hr by luminescence assay; summary of the method: as §2

CCN(CC)Cc1cc(N(c2cc(C)nc3cc(Cl)ccc23)S(=O)(=O)c2cc(C)cc(C)c2)ccc1O
IC50 ([1]; read-out: IC50): 1.83 µM

CCN(CC)Cc1cc(N(c2cc(C)nc3cc(Cl)ccc23)S(=O)(=O)c2ccc(Cl)c(Cl)c2)ccc1O
IC50 ([1]; read-out: IC50): 1.26 µM

CCN(CC)Cc1cc(N(c2cc(C)nc3cc(Cl)ccc23)S(=O)(=O)c2cccc(C(F)(F)F)c2)ccc1O
IC50 ([1]; read-out: IC50): 1.36 µM

C(=NC1CCCCC1)=NC1CCCCC1 [DICYCLOHEXYLCARBODIIMIDE]
inhibition [2]: 30% | inhibition [3]: 99.5% | inhibition (Mus musculus): 83% | log10CFU/ml [4]: 4.68 | MIC100 [5]: inactive

CCN(CC)Cc1cc(N(c2cc(C)nc3cc(Cl)ccc23)S(=O)(=O)c2cccs2)ccc1O
IC50 ([1]; read-out: IC50): 1.57 µM

CCN(CC)Cc1cc(Nc2cc(C)nc3cc(Cl)ccc23)ccc1O
MIC [6]: > 50 µg/mL | IC50 ([1]; read-out: IC50): 5.45 µM

CCN(CC)Cc1cc(N(c2cc(C)nc3cc(Cl)ccc23)S(=O)(=O)c2c(C(C)C)cc(C(C)C)cc2C(C)C)ccc1O
IC50 ([1]; read-out: IC50): 3.29 µM

CCN(CC)Cc1cc(N(c2cc(C)nc3cc(Cl)ccc23)S(=O)(=O)c2cc(Cl)ccc2Cl)ccc1O
IC50 ([1]; read-out: IC50): 1.34 µM

CCN(CC)Cc1cc(N(c2cc(C)nc3cc(Cl)ccc23)S(=O)(=O)[C@@]23CCC(CC2=O)C3(C)C)ccc1O
IC50 ([1]; read-out: IC50): 3.41 µM

CCN(CC)Cc1cc(N(c2cc(C)nc3cc(Cl)ccc23)S(=O)(=O)c2cccc3cccnc23)ccc1O
IC50 ([1]; read-out: IC50): 1.85 µM

CC[C@@H](CO)NCCN[C@@H](CC)CO [ETHAMBUTOL]
survival at 490 µmol/kg [7]: 90%

CCN(CC)Cc1cc(N(c2cc(C)nc3cc(Cl)ccc23)S(=O)(=O)c2ccc(C#N)cc2)ccc1O
MIC [6]: > 12.5 µg/mL | IC50 ([1]; read-out: IC50): 0.74 µM

CCN(CC)Cc1cc(N(c2cc(C)nc3cc(Cl)ccc23)S(=O)(=O)c2c(C)cc(C)cc2C)ccc1O
IC50 ([1]; read-out: IC50): 1.04 µM

CCN(CC)Cc1cc(N(c2cc(C)nc3cc(Cl)ccc23)S(=O)(=O)c2ccc(Cl)cc2Cl)ccc1O
Activity [8]: Non-toxic | MIC100 [6]: 3.12 µg/mL (≈ 5.39 µM) | Activity (Staphylococcus aureus): inactive | Activity (Cryptococcus neoformans): inactive | Activity (Klebsiella pneumoniae): inactive | Ratio IC50 [9]: > 155 | log10CFU/ml [10]: 0.79 | IC50 [11]: > 100 µM | Activity [12]: inactive | IC50 ([1]; read-out: IC50): 0.63 µM | Activity (Candida albicans): inactive | Activity (Sporothrix schenckii): inactive | Activity (Pseudomonas aeruginosa): inactive | inhibition [13]: 26% | Activity (Escherichia coli): inactive | Activity (Aspergillus fumigatus): inactive | CC50 at 72 h [14]: > 300 µg/mL | selectivity ratio [15]: > 48 | log10CFU/ml [4]: 1.64 | Activity (Candida parapsilosis): inactive | MIC100 [5]: 3.12 µg/mL (≈ 5.39 µM) | inhibition [16]: 54%

Cc1ncc([N+](=O)[O-])n1CCO [METRONIDAZOLE]
IC50 [1]: Not Active | log10CFU/ml [17]: 1.16 | MIC100 [5]: inactive

CCN(CC)Cc1cc(N(c2cc(C)nc3cc(Cl)ccc23)S(=O)(=O)c2ccc(Cl)s2)ccc1O
MIC100 [6]: 6.25 µg/mL (≈ 11.4 µM) | IC50 ([1]; read-out: IC50): 0.36 µM

CCN(CC)Cc1cc(N(c2cc(C)nc3cc(Cl)ccc23)S(=O)(=O)c2ccc([N+](=O)[O-])cc2)ccc1O
MIC100 [6]: 6.25 µg/mL (≈ 11.3 µM) | IC50 ([1]; read-out: IC50): 0.39 µM | CC50 at 72 h [14]: 55 µg/mL (≈ 99.1 µM) | selectivity ratio [15]: 18

NNC(=O)c1ccncc1 [ISONIAZID]
MIC [6]: 0.1 µg/mL (≈ 0.729 µM) | IC50 [1]: Not Active | log10CFU/ml [18]: 0.21 | inhibition [19]: 78.5% | inhibition [20]: 0% | MIC ([5]; Mycobacterium tuberculosis, H37Rv, 96 h, read-out: MIC100): ≤ 0.12 µg/mL

CCN(CC)Cc1cc(N(c2cc(C)nc3cc(Cl)ccc23)S(=O)(=O)c2cccc3ccccc23)ccc1O
MIC [6]: 12.5 µg/mL (≈ 22.3 µM) | IC50 ([1]; read-out: IC50): 1 µM

CCN(CC)Cc1cc(N(c2cc(C)nc3cc(Cl)ccc23)S(=O)(=O)c2ccc(Cl)cc2)ccc1O
Activity [8]: Non-toxic | MIC100 [6]: 6.25 µg/mL (≈ 11.5 µM) | IC50 ([1]; read-out: IC50): 0.53 µM | CC50 at 72 h [14]: > 300 µg/mL | selectivity ratio [15]: > 48

CO[C@H]1/C=C/O[C@@]2(C)Oc3c(C)c(O)c4c(O)c(c(/C=N/N5CCN(C)CC5)c(O)c4c3C2=O)NC(=O)/C(C)=C\C=C\[C@H](C)[C@H](O)[C@@H](C)[C@@H](O)[C@@H](C)[C@H](OC(C)=O)[C@@H]1C
inhibition [19]: 69.6%

CCN(CC)Cc1cc(N(c2cc(C)nc3cc(Cl)ccc23)S(=O)(=O)c2ccc3ccccc3c2)ccc1O
MIC [6]: > 25 µg/mL | IC50 ([1]; read-out: IC50): 0.92 µM
